Laboratory results taken from ChEMBL document CHEMBL1146047, “Novel pyrazolopyrimidopyridazinones with potent and selective phosphodiesterase 5 (PDE5) inhibitory activity as potential agents for treatment of erectile dysfunction” (J Med Chem, 2006).

Assays:
[1] = test system: Phosphodiesterase 6 (Bos taurus); experiment: Inhibition of PDE6 at 2 uM
[2] = target: T1, cGMP-specific 3',5'-cyclic phosphodiesterase (Homo sapiens, UniProt O76074); experiment: Inhibition of PDE5 at 2 uM
In short: (§1)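 PDE5 enzyme preparation was stored frozen at -80 °C with 1 g/L bovine serum albumin until use. […] Activity is reported as percent inhibition at the single test concentration indicated.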

[3] = test system: Phosphodiesterase 6 (Bos taurus); experiment: Inhibition of PDE6 at 0.2 uM
[4] = target: T1, cGMP-specific 3',5'-cyclic phosphodiesterase; experiment: Inhibition of PDE5
[5] = target: Phosphodiesterase 6 (Bos taurus); experiment: Inhibition of PDE6
Homo sapiens = species on record: Homo sapiens; experiment: Selectivity for PDE5 over PDE6
[6] = target: T1, cGMP-specific 3',5'-cyclic phosphodiesterase; experiment: Inhibition of PDE5 at 0.2 uM
In short: as §1

inhibition [1] | inhibition [2] | IC50 [4] | SMILES | also measured
1.2% | 44.7% |  | Cc1nn(C(C)C)c(=O)c2nc(C)n3nc(-c4ccccc4)cc3c12 | 
 | 49.3% |  | CCn1nc(C)c2c(nc(C)n3nc(-c4ccccc4)cc23)c1=O | inhibition [3]: 53.4%
 |  | 180 nM | Cc1nn(Cc2ccccc2)c(=O)c2ncn3nc(-c4ccccc4)cc3c12 | IC50 [5]: 860 nM
22.8% |  | 8.3 nM | CC(=O)CCc1nc2c(=O)n(Cc3ccccc3)nc(C)c2c2cc(-c3ccccc3)nn12 | Selectivity ratio (Homo sapiens): > 240
 |  | 370 nM | Cc1nn(Cc2ccccc2)c(=O)c2nc(C)n3nc(-c4ccc(Cl)cc4)cc3c12 | IC50 [5]: 4700 nM
12.3% | 14.3% |  | Cc1nc2c(=O)n(Cc3ccccc3)nc(C3CCCC3)c2c2cc(-c3ccccc3)nn12 | 
1.1% |  | 95 nM | COC(=O)CCCCc1nc2c(=O)n(Cc3ccccc3)nc(C)c2c2cc(-c3ccccc3)nn12 | 
 | 52.4% |  | Cc1nnc(NCc2ccccc2)c2nc(C)n3nc(-c4ccccc4)cc3c12 | 
 |  | 50 nM | Cc1nn(Cc2ccccc2)c(=O)c2nc(C)n3nc(-c4ccoc4)cc3c12 | IC50 [5]: 330 nM
 |  | 470 nM | Cc1nn(Cc2ccccc2)c(=O)c2nc(C)n3nc(-c4cccnc4)cc3c12 | IC50 [5]: 280 nM
21.8% |  | 220 nM | CCc1nn(Cc2ccccc2)c(=O)c2nc(C)n3nc(-c4ccccc4)cc3c12 | 
 |  |  | Cc1nc2c(=O)n(Cc3ccccc3)nc(CN3CCN(C)CC3)c2c2cc(-c3ccccc3)nn12 | inhibition [6]: 23%; inhibition [3]: 30%
16.9% |  | 79 nM | COC(=O)CCc1nc2c(=O)n(Cc3ccccc3)nc(C)c2c2cc(-c3ccccc3)nn12 | 
6.9% | 44.9% |  | CCCn1nc(C)c2c(nc(C)n3nc(-c4ccccc4)cc23)c1=O | 
39.4% |  | 240 nM | Cc1nn(Cc2ccncc2)c(=O)c2nc(C)n3nc(-c4ccccc4)cc3c12 | 
3.8% |  | 100 nM | COc1cccc(Cn2nc(C)c3c(nc(C)n4nc(-c5ccccc5)cc34)c2=O)c1 | Selectivity ratio (Homo sapiens): > 20
2.8% | 3.8% |  | Cc1nn(Cc2ccccc2)c(=O)c2nc(C)n3nc(-c4ccc(S(C)(=O)=O)cc4)cc3c12 | 
25% |  |  | Cc1nn(Cc2ccccc2)c(=O)c2nc(C)n3nc(-c4ccccc4)cc3c12 | 
 |  | 140 nM | Cc1nn(Cc2ccccc2)c(=O)c2nc(C)n3nc(-c4ccsc4)cc3c12 | IC50 [5]: 2200 nM; Selectivity ratio (Homo sapiens): 16
7% |  | 390 nM | Cc1nn(Cc2ccc3c(c2)OCO3)c(=O)c2nc(C)n3nc(-c4ccccc4)cc3c12 | 
26.6% | 67.7% |  | Cc1nn(CCC2CCNCC2)c(=O)c2nc(C)n3nc(-c4ccccc4)cc3c12 | 
 |  |  | Cc1nn(CC(=O)O)c(=O)c2nc(C)n3nc(-c4ccccc4)cc3c12 | inhibition [6]: 7.6%; inhibition [3]: 11.2%
59.8% |  | 100 nM | Cc1nc2c(=O)n(Cc3ccccc3)nc(C(C)C)c2c2cc(-c3ccccc3)nn12 | 
 |  | 40 nM | CCCc1nc2c(=O)n(Cc3ccccc3)nc(C)c2c2cc(-c3ccccc3)nn12 | IC50 [5]: 610 nM; Selectivity ratio (Homo sapiens): 15
4.5% | 38.8% |  | Cc1nn(Cc2ccccc2)c(=O)c2nc(C)n3nc(-c4ccc(F)cc4)cc3c12 | 
 |  |  | C#CCn1nc(C)c2c(nc(C)n3nc(-c4ccccc4)cc23)c1=O | inhibition [6]: 19.7%; inhibition [3]: 0.3%
 |  | 71 nM | CCOCc1nn(Cc2ccccc2)c(=O)c2nc(C)n3nc(-c4ccccc4)cc3c12 | IC50 [5]: 330 nM
32.5% | 54.6% |  | CCCCn1nc(C)c2c(nc(C)n3nc(-c4ccccc4)cc23)c1=O | 
 | 56.8% |  | Cc1nnc(NCc2ccc3c(c2)OCO3)c2nc(C)n3nc(-c4ccccc4)cc3c12 | 
